In ChEMBL document CHEMBL4400539, “Discovery of a Novel Chemotype of Histone Lysine Methyltransferase EHMT1/2 (GLP/G9a) Inhibitors: Rational Design, Synthesis, Biological Evaluation, and Co-crystal Structure” (J Med Chem, 2019):
The source made the active and inactive calls. No cut-off for these calls is given here.

Assays:
[1] = biological target: T1, Histone-lysine N-methyltransferase EHMT2 (Homo sapiens, UniProt Q96KQ7); assay: Non-competitive inhibition of recombinant human G9a using biotinylated-Histone H3 peptide (1 to 21 residues) as substrate after 30 mins in presence of varying concentration of SAM by Lineweaver-Burk plot analysis
T1 sequence (Q96KQ7 whole entry): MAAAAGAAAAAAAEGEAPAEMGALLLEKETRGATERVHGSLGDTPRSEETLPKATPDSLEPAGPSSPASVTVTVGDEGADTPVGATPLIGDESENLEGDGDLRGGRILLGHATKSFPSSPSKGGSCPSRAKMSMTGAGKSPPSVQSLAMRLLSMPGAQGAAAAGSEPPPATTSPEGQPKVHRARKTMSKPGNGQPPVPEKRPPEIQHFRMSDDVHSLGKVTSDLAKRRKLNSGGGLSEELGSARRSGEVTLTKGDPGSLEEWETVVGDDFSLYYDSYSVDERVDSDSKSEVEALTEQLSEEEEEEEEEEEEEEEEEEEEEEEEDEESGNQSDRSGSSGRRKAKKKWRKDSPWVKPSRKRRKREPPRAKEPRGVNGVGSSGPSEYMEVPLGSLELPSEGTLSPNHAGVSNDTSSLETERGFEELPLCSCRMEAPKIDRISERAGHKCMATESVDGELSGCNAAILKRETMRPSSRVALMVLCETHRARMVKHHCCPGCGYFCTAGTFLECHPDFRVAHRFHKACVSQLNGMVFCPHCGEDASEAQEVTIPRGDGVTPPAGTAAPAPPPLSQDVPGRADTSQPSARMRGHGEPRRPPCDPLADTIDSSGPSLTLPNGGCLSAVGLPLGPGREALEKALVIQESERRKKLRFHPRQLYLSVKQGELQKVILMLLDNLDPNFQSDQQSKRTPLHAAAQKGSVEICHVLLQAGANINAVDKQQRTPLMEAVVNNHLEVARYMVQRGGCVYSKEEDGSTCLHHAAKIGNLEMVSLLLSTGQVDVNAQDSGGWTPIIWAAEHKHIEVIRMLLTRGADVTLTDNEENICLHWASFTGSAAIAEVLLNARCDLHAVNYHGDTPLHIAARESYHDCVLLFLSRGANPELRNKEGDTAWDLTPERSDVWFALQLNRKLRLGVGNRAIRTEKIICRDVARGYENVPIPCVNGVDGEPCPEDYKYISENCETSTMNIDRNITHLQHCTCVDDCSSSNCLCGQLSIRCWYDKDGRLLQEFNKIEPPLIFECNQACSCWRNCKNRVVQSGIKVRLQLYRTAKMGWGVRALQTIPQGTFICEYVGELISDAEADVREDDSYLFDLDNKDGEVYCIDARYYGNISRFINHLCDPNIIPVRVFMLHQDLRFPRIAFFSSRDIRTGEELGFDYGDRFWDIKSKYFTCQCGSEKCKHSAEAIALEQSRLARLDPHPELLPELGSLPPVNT

[2] = biological target: T2, Histone-lysine N-methyltransferase EHMT2 (Homo sapiens) (UniProt Q96KQ7)
T2 sequence (whole entry): T1 sequence (Q96KQ7 whole entry)

[3] = biological target: T1, Histone-lysine N-methyltransferase EHMT2; assay: Inhibition of recombinant human G9a using biotinylated-Histone H3 peptide (1 to 21 residues) after 30 mins in presence of SAM by AlphaLISA assay
[4] = biological target: Protein arginine N-methyltransferase 3 (Homo sapiens) (UniProt O60678); assay: Inhibition of recombinant human PRMT3 at 10 to 25 uM using biotinylated-Histone H4 peptide (1 to 21 residues) as substrate preincubated for 30 mins followed by substrate addition and measured after 60 mins in presence of SAM by AlphaLISA assay relative to control
Sequence of Protein arginine N-methyltransferase 3 (Homo sapiens) (O60678 2-531 limits assumed): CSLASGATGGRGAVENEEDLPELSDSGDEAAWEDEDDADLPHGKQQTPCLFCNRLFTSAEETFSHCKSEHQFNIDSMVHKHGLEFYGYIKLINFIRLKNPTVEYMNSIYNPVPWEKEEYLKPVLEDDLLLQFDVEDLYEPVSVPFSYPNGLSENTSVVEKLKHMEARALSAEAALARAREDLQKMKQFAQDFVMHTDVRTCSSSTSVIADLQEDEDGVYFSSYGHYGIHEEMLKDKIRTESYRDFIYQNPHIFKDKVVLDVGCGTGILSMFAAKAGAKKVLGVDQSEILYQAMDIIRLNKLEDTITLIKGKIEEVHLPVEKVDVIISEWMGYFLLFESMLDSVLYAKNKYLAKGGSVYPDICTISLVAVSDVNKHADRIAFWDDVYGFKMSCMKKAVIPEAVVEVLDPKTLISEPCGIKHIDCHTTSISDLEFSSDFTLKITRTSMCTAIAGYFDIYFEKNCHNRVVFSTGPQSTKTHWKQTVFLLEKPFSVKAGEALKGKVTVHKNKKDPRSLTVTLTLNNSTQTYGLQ
Outline: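 Biotinylated H4(1–21) peptide plus SAM then added for 60 min: PRMT1 0.9 nM, peptide 100 nM, SAM 2 μM; PRMT3 23 nM, peptide 50 nM, SAM 10 μM. Anti-H4R3me AlphaLISA; 10 and 25 μM; three experiments, mean ± SD.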

MDA-MB-231 = assay: Cytotoxicity against human MDA-MB-231 cells assessed as reduction in cell viability up to 5 uM after 72 hrs by MTT assay; assay type: cell-based; details: mda-mb-231, 72 h
Outline: (§1)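 MCF-7, MDA-MB-231 and U-343 cells exposed 24, 48 and 72 h to 0.05, 0.5, 5 and 50 μM compound; viability by MTT reduction to formazan versus vehicle; mean ± SD of at least three independent experiments.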

[5] = Cytotoxicity against human U343MG cells assessed as reduction in cell viability up to 5 uM after 72 hrs by MTT assay; assay type: cell-based
Outline: as §1

[6] = biological target: DNA (cytosine-5)-methyltransferase 1 (Homo sapiens, UniProt P26358); assay: Inhibition of N-terminal GST-tagged recombinant full length human DNMT1 (2 to 1632 residues) using poly(dI-dC)):poly(dI-dC) as substrate preincubated for 20 mins followed by [3H]-SAM and measured after 60 mins by scintillation counting
Sequence of DNA (cytosine-5)-methyltransferase 1 (P26358 whole entry, the tested form may be a part): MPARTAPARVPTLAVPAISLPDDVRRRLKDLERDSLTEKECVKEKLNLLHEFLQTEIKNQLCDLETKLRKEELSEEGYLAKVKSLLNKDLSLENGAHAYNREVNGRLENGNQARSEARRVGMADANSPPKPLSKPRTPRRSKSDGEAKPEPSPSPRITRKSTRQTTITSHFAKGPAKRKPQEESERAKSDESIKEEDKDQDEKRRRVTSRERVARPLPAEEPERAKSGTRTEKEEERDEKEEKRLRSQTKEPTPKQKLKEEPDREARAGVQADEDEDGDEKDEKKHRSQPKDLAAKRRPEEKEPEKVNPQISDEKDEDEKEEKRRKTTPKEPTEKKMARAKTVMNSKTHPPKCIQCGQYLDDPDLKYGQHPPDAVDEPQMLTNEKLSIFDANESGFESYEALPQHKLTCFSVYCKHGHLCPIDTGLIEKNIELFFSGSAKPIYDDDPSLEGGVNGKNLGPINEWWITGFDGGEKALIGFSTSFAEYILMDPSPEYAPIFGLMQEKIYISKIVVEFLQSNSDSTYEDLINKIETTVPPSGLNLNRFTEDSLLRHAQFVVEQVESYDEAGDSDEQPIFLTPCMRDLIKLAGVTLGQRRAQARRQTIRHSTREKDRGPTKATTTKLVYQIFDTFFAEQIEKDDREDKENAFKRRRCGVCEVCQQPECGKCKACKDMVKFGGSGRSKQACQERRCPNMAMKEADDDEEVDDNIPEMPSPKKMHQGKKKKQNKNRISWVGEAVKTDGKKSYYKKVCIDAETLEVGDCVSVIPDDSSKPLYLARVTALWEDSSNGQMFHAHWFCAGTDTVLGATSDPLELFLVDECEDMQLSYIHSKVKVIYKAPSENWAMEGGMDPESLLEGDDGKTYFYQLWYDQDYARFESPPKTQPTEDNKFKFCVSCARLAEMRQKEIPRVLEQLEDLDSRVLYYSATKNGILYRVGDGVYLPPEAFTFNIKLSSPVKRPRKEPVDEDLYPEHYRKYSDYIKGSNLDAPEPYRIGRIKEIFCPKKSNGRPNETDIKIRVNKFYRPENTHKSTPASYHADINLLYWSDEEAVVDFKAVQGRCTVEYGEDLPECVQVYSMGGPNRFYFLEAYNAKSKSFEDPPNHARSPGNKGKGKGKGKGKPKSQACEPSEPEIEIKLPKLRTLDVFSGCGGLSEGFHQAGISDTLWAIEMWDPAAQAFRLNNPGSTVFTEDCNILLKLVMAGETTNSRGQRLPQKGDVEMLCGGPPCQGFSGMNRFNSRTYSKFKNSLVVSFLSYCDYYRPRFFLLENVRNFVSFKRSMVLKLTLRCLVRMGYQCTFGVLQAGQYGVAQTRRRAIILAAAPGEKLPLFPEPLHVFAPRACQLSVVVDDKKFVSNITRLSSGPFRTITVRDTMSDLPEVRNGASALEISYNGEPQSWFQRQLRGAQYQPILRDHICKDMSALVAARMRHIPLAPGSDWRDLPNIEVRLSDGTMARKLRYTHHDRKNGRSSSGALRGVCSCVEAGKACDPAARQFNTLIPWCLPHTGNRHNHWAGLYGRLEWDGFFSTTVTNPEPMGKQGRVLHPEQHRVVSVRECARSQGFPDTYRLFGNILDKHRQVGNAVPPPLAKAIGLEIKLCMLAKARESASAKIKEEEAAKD

[7] = biological target: DNA (cytosine-5)-methyltransferase 3A (Homo sapiens) (UniProt Q9Y6K1); assay: Inhibition of N-terminal GST-tagged recombinant full length human DNMT3a (2 to 913 residues) using bacteriophage lambda DNA as substrate preincubated for 20 mins followed by [3H]-SAM and measured after 60 mins by scintillation counting
[8] = biological target: Histone acetyltransferase p300 (Homo sapiens) (UniProt Q09472); assay: Inhibition of recombinant human P300 at 10 to 25 uM using biotinylated-Histone H4 peptide (1 to 21 residues) as substrate preincubated for 30 mins followed by substrate addition and measured after 60 mins in presence of SAM by AlphaLISA assay relative to control
Sequence of Histone acetyltransferase p300 (Homo sapiens) (Q09472 whole entry, the tested form may be a part): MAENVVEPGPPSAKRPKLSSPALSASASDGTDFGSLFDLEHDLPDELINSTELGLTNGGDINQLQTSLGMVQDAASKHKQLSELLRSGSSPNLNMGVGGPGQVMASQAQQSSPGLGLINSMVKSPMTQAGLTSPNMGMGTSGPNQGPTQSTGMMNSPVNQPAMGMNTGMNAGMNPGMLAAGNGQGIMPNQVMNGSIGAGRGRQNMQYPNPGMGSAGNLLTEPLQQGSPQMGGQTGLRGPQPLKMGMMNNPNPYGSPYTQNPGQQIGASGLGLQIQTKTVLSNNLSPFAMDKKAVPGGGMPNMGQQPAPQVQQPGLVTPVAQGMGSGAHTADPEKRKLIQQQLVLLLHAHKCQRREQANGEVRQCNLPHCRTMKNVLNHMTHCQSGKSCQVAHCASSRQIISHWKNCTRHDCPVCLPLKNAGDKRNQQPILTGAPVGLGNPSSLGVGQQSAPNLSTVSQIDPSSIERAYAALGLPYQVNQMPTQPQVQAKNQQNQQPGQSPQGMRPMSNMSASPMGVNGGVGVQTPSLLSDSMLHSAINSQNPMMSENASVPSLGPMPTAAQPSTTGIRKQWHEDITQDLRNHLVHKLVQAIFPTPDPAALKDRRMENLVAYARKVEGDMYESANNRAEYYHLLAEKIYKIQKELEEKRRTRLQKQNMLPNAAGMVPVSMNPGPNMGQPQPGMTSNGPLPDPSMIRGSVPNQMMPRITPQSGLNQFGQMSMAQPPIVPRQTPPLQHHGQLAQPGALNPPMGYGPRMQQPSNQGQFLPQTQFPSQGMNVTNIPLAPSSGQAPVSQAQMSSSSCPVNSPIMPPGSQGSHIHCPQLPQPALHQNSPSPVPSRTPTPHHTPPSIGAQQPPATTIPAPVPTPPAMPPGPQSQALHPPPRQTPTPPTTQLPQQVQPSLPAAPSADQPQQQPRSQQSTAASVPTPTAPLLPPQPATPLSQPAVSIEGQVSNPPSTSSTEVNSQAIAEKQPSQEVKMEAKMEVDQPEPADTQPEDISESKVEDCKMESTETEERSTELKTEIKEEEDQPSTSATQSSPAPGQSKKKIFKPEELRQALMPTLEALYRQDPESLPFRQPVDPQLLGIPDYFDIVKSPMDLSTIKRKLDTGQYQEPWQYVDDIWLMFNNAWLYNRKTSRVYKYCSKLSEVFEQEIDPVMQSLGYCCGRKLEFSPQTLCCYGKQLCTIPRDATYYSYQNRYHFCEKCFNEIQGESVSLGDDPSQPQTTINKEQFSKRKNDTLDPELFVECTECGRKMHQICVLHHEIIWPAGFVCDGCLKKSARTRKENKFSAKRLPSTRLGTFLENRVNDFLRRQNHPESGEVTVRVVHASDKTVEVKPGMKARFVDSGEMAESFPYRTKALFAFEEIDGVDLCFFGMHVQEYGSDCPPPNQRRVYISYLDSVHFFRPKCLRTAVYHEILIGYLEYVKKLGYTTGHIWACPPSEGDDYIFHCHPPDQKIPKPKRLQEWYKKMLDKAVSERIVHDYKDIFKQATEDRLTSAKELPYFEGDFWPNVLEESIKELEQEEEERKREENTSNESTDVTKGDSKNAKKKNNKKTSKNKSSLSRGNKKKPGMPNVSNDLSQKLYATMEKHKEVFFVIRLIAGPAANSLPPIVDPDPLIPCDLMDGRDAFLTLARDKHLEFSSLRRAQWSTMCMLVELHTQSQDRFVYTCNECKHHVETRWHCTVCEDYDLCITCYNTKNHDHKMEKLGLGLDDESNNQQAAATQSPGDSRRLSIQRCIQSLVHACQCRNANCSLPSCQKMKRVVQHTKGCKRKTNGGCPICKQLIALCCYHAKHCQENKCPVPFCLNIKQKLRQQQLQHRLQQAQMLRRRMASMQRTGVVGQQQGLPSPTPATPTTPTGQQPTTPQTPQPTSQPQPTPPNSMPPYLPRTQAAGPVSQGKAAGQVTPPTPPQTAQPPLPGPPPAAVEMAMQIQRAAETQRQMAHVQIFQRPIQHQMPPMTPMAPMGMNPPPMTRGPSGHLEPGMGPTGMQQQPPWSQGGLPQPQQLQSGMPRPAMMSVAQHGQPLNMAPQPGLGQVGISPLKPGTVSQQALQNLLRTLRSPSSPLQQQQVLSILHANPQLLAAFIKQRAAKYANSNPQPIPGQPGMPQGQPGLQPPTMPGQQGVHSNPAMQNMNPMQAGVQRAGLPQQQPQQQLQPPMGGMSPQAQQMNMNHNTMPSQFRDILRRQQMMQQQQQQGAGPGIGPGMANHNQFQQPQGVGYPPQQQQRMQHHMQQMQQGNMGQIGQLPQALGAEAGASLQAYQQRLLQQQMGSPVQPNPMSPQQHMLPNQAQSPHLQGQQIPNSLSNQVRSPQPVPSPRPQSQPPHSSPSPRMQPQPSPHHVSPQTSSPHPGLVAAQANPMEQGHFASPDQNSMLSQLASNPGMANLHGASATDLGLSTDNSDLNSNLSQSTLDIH

[9] = biological target: T2, Histone-lysine N-methyltransferase EHMT2 (Homo sapiens); assay: Inhibition of recombinant human G9a at 10 uM using biotinylated-Histone H3 peptide (1 to 21 residues) after 30 mins by AlphaLISA assay relative to control
Outline: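 G9a AlphaLISA at fixed 10 or 25 μM compound: human recombinant G9a 1 nM, 30 min preincubation, then biotinylated H3(1–21) 100 nM plus SAM 15 μM for 30 min at room temperature, pH 8.8 Tris buffer with 0.01% Tween-20; anti-H3K9me2 acceptor and streptavidin donor beads; percent of DMSO control.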

[10] = Chemical stability of the compound in PBS buffer after 72 hrs by HPLC analysis; assay type: physicochemical
Outline: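 Stability checked by HPLC after exposure to PBS over 72 h.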

Ki [1]: 3.6 nM | Ka [2]: 550 | IC50 [3]: 23 nM | inhibition [4]: inactive | IC50 [6]: 3100 nM | inhibition [7]: inactive | inhibition [8]: inactive | inhibition [9]: 97% | Stability [10]: Stable
SMILES: COc1cc2c(cc1OCCCN1CCCC1)N=C(C1CCCCC1)CN=C2NC1CCN(C(C)C)CC1
Activity (MDA-MB-231): Non-Toxic | Activity [5]: Non-Toxic
